Source: ChEMBL document CHEMBL3259693, “Multitarget drug discovery for tuberculosis and other infectious diseases” (J Med Chem, 2014)
≈ marks a conversion by molar mass, not a printed value. Calls of active or inactive are those of the source. The calls are words filed in the database; no cut-off is given here.

What was measured:
Escherichia coli [1] = assay: microbe, parasite or virus in culture; format: functional, organism-based; conditions: ATCC 29425, 3 h
Squalene synthase = target: T1, Squalene synthase (Homo sapiens, UniProt P37268); assay: Inhibition of human SQS
T1 sequence (P37268 whole entry): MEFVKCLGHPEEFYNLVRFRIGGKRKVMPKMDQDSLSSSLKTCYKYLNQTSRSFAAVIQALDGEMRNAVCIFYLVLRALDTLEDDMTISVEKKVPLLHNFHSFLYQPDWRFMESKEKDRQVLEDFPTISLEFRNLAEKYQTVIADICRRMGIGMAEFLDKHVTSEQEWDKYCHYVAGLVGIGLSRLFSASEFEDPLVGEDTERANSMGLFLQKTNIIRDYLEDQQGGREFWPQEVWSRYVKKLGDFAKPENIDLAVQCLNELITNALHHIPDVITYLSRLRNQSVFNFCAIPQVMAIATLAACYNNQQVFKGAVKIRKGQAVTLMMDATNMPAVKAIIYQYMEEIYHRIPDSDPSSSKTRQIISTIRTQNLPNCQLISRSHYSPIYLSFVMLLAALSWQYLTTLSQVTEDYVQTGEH

Escherichia coli [2] = assay: Ratio of IC50 for Escherichia coli ATCC 29425 in presence of 10% fetal bovine serum to IC50 for Escherichia coli ATCC 29425; format: functional
In short: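 E. coli broth microdilution in LB. Culture was grown to OD600 ~0.4, diluted 500-fold, and exposed to compound from 0.3 mM, 2× serially diluted to 292 nM. Plates ran 3 h at 37 °C with or without 10% FBS. Viability was read by MTT at 570 nm, and IC50 was obtained by non-linear regression.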

[3] = test system: Mycolicibacterium smegmatis; assay: Disruption of membrane potential in Mycobacterium smegmatis by DisC3(5) probe-based fluorescence spectrophotometry; format: functional, organism-based
[4] = Inhibition of Mycobacterium smegmatis MenA; set-up: species or system Mycolicibacterium smegmatis
[5] = target: T2, 4,4'-diapophytoene synthase (Staphylococcus aureus, UniProt A9JQL9); assay: Inhibition of Staphylococcus aureus CrtM
T2 sequence (A9JQL9 whole entry): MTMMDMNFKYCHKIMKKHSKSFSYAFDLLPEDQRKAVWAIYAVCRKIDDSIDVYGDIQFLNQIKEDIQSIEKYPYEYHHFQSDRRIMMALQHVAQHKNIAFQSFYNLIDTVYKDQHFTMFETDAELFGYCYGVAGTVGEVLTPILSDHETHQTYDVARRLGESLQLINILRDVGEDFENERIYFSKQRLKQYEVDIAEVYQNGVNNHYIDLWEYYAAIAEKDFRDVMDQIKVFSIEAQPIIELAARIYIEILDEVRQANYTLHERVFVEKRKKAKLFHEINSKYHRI

[6] = Inhibition of Escherichia coli undecaprenyl diphosphate synthase
Escherichia coli [7] = assay: Induction of collapse in deltapH in Escherichia coli inverted membrane vesicles by 31P NMR spectroscopy; format: functional, organism-based
[8] = Inhibition of Mycobacterium smegmatis malate dehydrogenase using malate as substrate by MTT assay; set-up: species or system Mycolicibacterium smegmatis
In short: (§1)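 M. smegmatis membrane preparation with 5 mM KCN. Dehydrogenase activity was followed as MTT reduction at 570 nm after adding substrate: NADH (Complex I plus NDH-2), deamino-NADH (Complex I only), succinate, malate or lactate. IC50 values were derived from these rates.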

Saccharomyces cerevisiae = assay: Antimicrobial activity against Saccharomyces cerevisiae ATCC 208352 after 48 hrs by microbroth dilution method; format: functional, organism-based; conditions: ATCC 208352, 48 h
[9] = test system: Mycobacterium tuberculosis; assay: Antimicrobial activity against Mycobacterium tuberculosis H37Rv incubated for 7 days measured after 28 days by resazurin microplate reduction assay in presence of MK-4; format: functional
In short: (§2)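 Resazurin microplate reduction assay (REMA) on actively growing M. tuberculosis H37Rv. Drug tested from 10 ng/mL to 10 μg/mL. Medium was supplemented with 0, 10, 100 or 1000 μM menaquinone-4 (MK-4) to test quinone rescue. Activity was read as loss of resazurin reduction to fluorescent resorufin, giving an MIC.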

[10] = Inhibition of Mycobacterium tuberculosis cis-farnesyl diphosphate synthase
Bacillus subtilis = assay: Antimicrobial activity against Bacillus subtilis subsp. subtilis ATCC 6051 after 12 to 16 hrs by microbroth dilution method; format: functional, organism-based
Plasmodium falciparum = assay: Antimicrobial activity against Plasmodium falciparum 3D7 by intraerythrocytic assay; format: functional, organism-based
[11] = target: T3, Geranylgeranyl pyrophosphate synthase (Homo sapiens, UniProt O95749); assay: Inhibition of human geranylgeranyl diphosphate synthase
T3 sequence (O95749 whole entry): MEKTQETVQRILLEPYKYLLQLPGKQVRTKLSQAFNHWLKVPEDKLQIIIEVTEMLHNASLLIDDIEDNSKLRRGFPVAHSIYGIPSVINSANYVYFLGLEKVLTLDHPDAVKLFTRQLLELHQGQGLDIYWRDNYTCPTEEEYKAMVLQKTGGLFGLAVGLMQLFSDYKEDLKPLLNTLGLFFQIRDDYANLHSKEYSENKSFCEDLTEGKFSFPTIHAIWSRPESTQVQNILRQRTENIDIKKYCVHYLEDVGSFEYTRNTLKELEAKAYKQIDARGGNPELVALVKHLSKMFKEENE

[12] = Inhibition of Mycobacterium smegmatis NADH dehydrogenase using […] by MTT assay; set-up: species or system Mycolicibacterium smegmatis
In short: as §1

MCF7 = assay: Cytotoxicity against human MCF7 cells assessed as growth inhibition by MTT assay; format: cell-based
[13] = Inhibition of Mycobacterium smegmatis MenG using radiolabeled S-adenosylmethionine as substrate after 1 hr by liquid scintillation counting analysis; set-up: species or system Mycolicibacterium smegmatis
[14] = test system: Mycobacterium tuberculosis; assay: Antimicrobial activity against nonreplicating streptomycin-starved Mycobacterium tuberculosis 18b at 1 ug/ml incubated for 7 days measured after 28 days by resazurin microplate reduction assay; format: functional
[15] = Inhibition of Mycobacterium smegmatis succinate dehydrogenase using succinate as substrate by MTT assay; set-up: species or system Mycolicibacterium smegmatis
In short: as §1

[16] = test system: Mycolicibacterium smegmatis; assay: Induction of collapse in deltapH in Mycobacterium smegmatis inverted membrane vesicles at 30 to 150 uM by 31P NMR spectroscopy; format: functional
[17] = Inhibition of Mycobacterium smegmatis electron transport protein complex 1 using NADH as substrate by MTT assay; set-up: species or system Mycolicibacterium smegmatis
In short: as §1

[18] = Inhibition of Mycobacterium smegmatis lactate dehydrogenase using lactate as substrate by MTT assay; set-up: species or system Mycolicibacterium smegmatis
In short: as §1

[19] = Inhibition of Mycobacterium tuberculosis cis-decaprenyl diphosphate synthase
[20] = Inhibition of Staphylococcus aureus undecaprenyl diphosphate synthase
[21] = Therapeutic index, ratio of IC50 for human MCF7 cells to IC50 for Plasmodium falciparum 3D7; format: cell-based; conditions: MCF7 cells versus Plasmodium falciparum 3D7, read-out: Ratio IC50
[22] = test system: Mycobacterium tuberculosis; assay: Antimicrobial activity against Mycobacterium tuberculosis H37Rv incubated for 7 days measured after 28 days by resazurin microplate reduction assay; format: functional
In short: as §2

[23] = Therapeutic index, ratio of IC50 for human MCF7 cells to MIC for Mycobacterium tuberculosis ATCC 27294; format: cell-based; conditions: MCF7 cells versus Mycobacterium tuberculosis ATCC 27294, read-out: TI
[24] = Inhibition of Plasmodium vivax geranylgeranyl diphosphate synthase
[25] = test system: Mycobacterium tuberculosis; assay: microbe, parasite or virus in culture; format: functional; conditions: ATCC 27294
[26] = Inhibition of Mycobacterium tuberculosis MenA
[27] = test system: Mycobacterium tuberculosis; assay: Antimicrobial activity against Mycobacterium tuberculosis H37Rv; format: functional
[28] = Inhibition of Escherichia coli N-terminal strep-tagged MenA expressed in Escherichia coli C43 (DE3) assessed as demethylmenaquinone-3 formation after 30 mins by HPLC analysis
[29] = test system: Mycolicibacterium smegmatis; assay: Inhibition of respiration in Mycobacterium smegmatis after 5 mins by methylene blue reduction assay in presence of NADH; format: functional, organism-based
[30] = test system: Mycolicibacterium smegmatis; assay: microbe, parasite or virus in culture; format: functional; conditions: ATCC 700084
[31] = Inhibition of Staphylococcus aureus farnesyl diphosphate synthase
Candida albicans = assay: Antimicrobial activity against Candida albicans CAI-4; format: functional, organism-based
[32] = Inhibition of Mycobacterium smegmatis electron transport protein complex 1 using deamino-NADH as substrate by MTT assay; set-up: species or system Mycolicibacterium smegmatis
In short: as §1

SMILES: CC(C)=CCC/C(C)=C/CNCCNC1C2CC3CC(C2)CC1C3 (centres undefined) [SQ109]
- IC50 (Escherichia coli [1]): 8.5 µM
- IC50 (Squalene synthase): 100 µM
- Ratio IC50 (Escherichia coli [2]): 1.6
- EC50 [3]: 20 µg/mL (≈ 60.5 µM)
- IC50 [3]: 55 µM
- IC50 [4]: 4.8 µM
- IC50 [5]: 100 µM
- IC50 [6]: ≥ 50 µM
- IC50 (Escherichia coli [7]): 0.8 µM
- IC50 [8]: 10 µg/mL (≈ 30.3 µM)
- IC50 (Saccharomyces cerevisiae): 3.3 µM
- MIC [9]: 1 µg/mL
- IC50 [10]: ≥ 50 µM
- IC50 (Bacillus subtilis): 23 µM
- IC50 (Plasmodium falciparum): 3 µM
- IC50 [11]: 4.5 µM
- IC50 [12]: 30 µg/mL (≈ 90.8 µM)
- IC50 (MCF7): 18 µM
- IC50 [13]: 13 µM
- MIC [14]: 1 µg/mL (≈ 3.03 µM)
- IC50 [15]: 30 µg/mL (≈ 90.8 µM)
- Activity [16]: Active
- IC50 [17]: 30 µg/mL (≈ 90.8 µM)
- IC50 [18]: 30 µg/mL (≈ 90.8 µM)
- IC50 [19]: ≥ 50 µM
- IC50 [20]: ≥ 50 µM
- selectivity ratio [21]: 18
- MIC [22]: 0.15 µg/mL (≈ 0.454 µM)
- selectivity ratio [23]: 120
- IC50 [24]: ≥ 50 µM
- MIC [25]: 0.3 µM (≈ 0.0992 µg/mL)
- IC50 [26]: 9 µM
- MIC [27]: 0.7 µM (≈ 0.231 µg/mL)
- IC50 [28]: 3.3 µM
- IC50 [29]: 58 µM
- MIC [30]: 9.4 µM (≈ 3.11 µg/mL)
- IC50 [31]: ≥ 50 µM
- IC50 (Candida albicans): 10 µM
- IC50 [32]: 30 µg/mL (≈ 90.8 µM)
